# Compounds with a hit are over-represented: about 9.5% of the library has one in this group of screens.
# Jurkat tox 60K = cytotoxicity toward Jurkat T cells, primary screen, cytotoxicity control, cell-based, Jurkat E6.1, 60K MLSMR library; 56,000 compounds, 1.2% hits; AID 463, 2006; inhibition, % at 4 µM; Jurkat E6.1 viability, ATP luminescence, 48 h;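 active = inhibition above the mean inhibition of all tested compounds plus 3 SD, cut at about 28% in these data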
# Htt clearance = clearance of mutant huntingtin inclusions, primary screen, imaging, HeLa Exon1htt(103Q)mCFP, confocal imaging. aggregate imaging; zero = plate's median compound well. inhibition, % at 1.5 µM. 47,000 compounds, 0.42% hits;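 active = inhibition of aggregate fluorescence above about 70%, also judged a hit by eye on the cell image, limit read from the data, passing the limit was not always enough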;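 note: cells exposed to compound for three days before fixation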
# M1 agonist = M1 muscarinic receptor agonists, primary screen, CHO-M1 cells, Fluo-4 calcium, agonist mode; Fluo-4 calcium fluorescence; stronger effect = higher value; B-score at 10 µM; 64,000 compounds, 3% hits;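 active = fluorescence rise, raw or as B-score row- and column-corrected plate score, outside the 99.7% band of its plate's samples, either direction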
# M1 antag = antagonists of rat M1 muscarinic receptor; Muscarinic acetylcholine receptor M1 (Rattus norvegicus), P08482; CHO-M1 cells, Fluo-4 calcium, ACh EC80 antagonist mode; stronger effect = lower value; B-score at 10 µM; 64,000 compounds, 3.4% hits; AID 628, 2007;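 active = calcium fluorescence response, raw or row-and-column corrected B-score, differing from the plate sample mean either way at a set confidence level, mostly lower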
# Target sequence (P08482 whole entry, looked up): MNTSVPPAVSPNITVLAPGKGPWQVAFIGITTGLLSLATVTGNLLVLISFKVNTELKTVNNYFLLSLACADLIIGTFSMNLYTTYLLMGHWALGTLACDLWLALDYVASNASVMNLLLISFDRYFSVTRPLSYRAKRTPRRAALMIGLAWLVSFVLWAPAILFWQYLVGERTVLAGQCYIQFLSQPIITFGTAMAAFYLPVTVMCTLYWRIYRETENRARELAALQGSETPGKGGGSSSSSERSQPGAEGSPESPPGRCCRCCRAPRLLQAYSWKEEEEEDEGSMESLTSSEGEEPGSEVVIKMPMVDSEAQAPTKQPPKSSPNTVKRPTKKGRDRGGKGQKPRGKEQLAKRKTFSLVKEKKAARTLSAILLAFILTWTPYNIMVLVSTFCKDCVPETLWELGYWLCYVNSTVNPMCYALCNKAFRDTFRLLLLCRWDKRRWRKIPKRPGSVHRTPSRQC
# D1 mod = D1 CRE-luciferase signal change, two-sided – cell-based, HEK293 D1, dopamine EC30, D1 allosteric modulator project, primary screen | D(1A) dopamine receptor (Homo sapiens), P21728 | dopamine EC30 potentiation; actives deviate in either direction | B-score at 10 µM | 58,000 compounds, 5.9% hits | AID 641, 2007;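 active = luminescence count or its row- and column-corrected plate score outside the 99.7% band of the plate's sample wells, on either side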
# HEK293 NFkB inh = inhibitors of PMA/ionomycin-induced NF-kB reporter, primary screen, antigen receptor NF-kB inhibitor project, cell-based, HEK-293 luciferase reporter, luminescence. AID 465, 2006. inhibition, % at 3 µM. HEK-293 NF-kB luciferase reporter. 62,000 compounds, 0.21% hits;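 active = inhibition above the mean of all tested compounds plus 3 SD, cut at about 40% in these data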;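 note: 0% = stimulated DMSO wells and 100% = 10 µM reference inhibitor 5653914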
#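 Signal: luciferase luminescence; Material: HEK-293 cells with stable firefly luciferase reporter driven by four HIV NF-kB elements; Probe or stimulus: PMA with ionomycin; Replication: tested once; Times: 1 h compound pretreatment, then 16 h stimulation at 37 °C, 5% CO2; Benchmarks: DMSO and 10 µM reference inhibitor; Evaluation: per-plate % inhibition versus controls.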
# M1 antag conf = rat M1 muscarinic receptor antagonists, confirmation, CHO cells, Fluo-4 calcium, duplicate; calcium response (max-min fluorescence) at 10 µM; ACh EC80 antagonism; stronger effect = lower value; shares compounds with M1 antag; 1,700 compounds, 43% hits;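 active = calcium response below the same-plate mean of wells given acetylcholine alone at its 80%-effect dose, minus 3 SD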;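 note: raw fluorescence intensity difference in arbitrary instrument units and not normalized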
# mGluR4 antag = human mGluR4 response to M1 antagonist hits, M1 allosteric modulator project, cell-based, antagonist mode, secondary assay 1; shares compounds with M1 antag; CHO-mGluR4 calcium flux, Fluo-4 fluorescence, glutamate EC80; stronger effect = lower value; fluorescence response (max-min) at 10 µM; 1,700 compounds, 0.9% hits;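 active = fluorescence response below the plate's average for near-maximal glutamate wells, less 3 SD of those wells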;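 note: raw unnormalized fluorescence span taken in the window right after glutamate addition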
# Numbers without * were called inactive; . = no result given.
SMILES,Jurkat tox 60K,Htt clearance,M1 agonist,M1 antag,D1 mod,HEK293 NFkB inh,M1 antag conf,mGluR4 antag
O=C(CN1CCN(c2ncccn2)CC1)Nc1ccccc1-n1cccc1,.,11,-0.0055,0.037,-0.0038,3,.,.
O=C(CN1C(=O)C2C3C=CC(C3)C2C1=O)Nc1nc2ccccc2[nH]1 (stereo unspecified),.,14,.,.,.,.,.,.
CC(C)CCOC(=O)C1[C@H]2C(=O)N(Cc3cccs3)C[C@]23C=C[C@H]1O3 (stereo partly specified),6,8,1.5,-0.9,0.34,4,.,.
C=CCNC(=O)C(C#N)c1nc2ccccc2nc1N1CCCCCC1 (stereo unspecified),.,32,1.6,-2.8*,.,.,603,274
CCNc1ccc(C(=O)OCC)cc1NC(=O)c1cccc(S(=O)(=O)N2CCOCC2)c1,2,-13,0.089,1.6,0.039,20,.,.
CCOc1ccccc1-c1nc(-c2ccc(C)nc2OC)no1,.,-106,-0.066,-0.78*,-0.34,-34,663,237
Cc1c(C(=O)N2CCCCC2)nnn1-c1nonc1N,.,-47,.,.,.,.,.,.
Cc1cc(NC(=O)CS(=O)(=O)c2cn(Cc3ccc(F)cc3)c3ccccc23)no1,9,.,0.11,0.54,-2,13,.,.
O=C(Nc1ccccc1C(=O)O)c1cccc(F)c1,.,2,.,.,.,.,.,.
Cc1ccc(NC(=O)NC(=O)CN2C(=O)NC3(CCCCCCC3)C2=O)c(C)c1,6,-18,-0.12,-2.2*,-0.012,7,588,164
Cc1cc(C(=O)CSc2nncs2)c(C)n1-c1ccc2c(c1)OCO2,17,.,-0.0083,-4.2*,.,-11,403*,227
CC1CCN(C(=O)CCNC(=O)Cn2cnc3sc4c(c3c2=O)CCCC4)CC1,.,-60,.,.,.,.,.,.
O=C(NCc1ccco1)C1CCN(S(=O)(=O)Cc2ccccc2)CC1,.,20,.,.,.,.,.,.
CCC1CCCCN1CCCNC(=O)c1cn(CC(C)C)c(=O)c2cc(OC)c(OC)cc12 (stereo unspecified),.,.,0,-1.2*,-0.52,5,458*,250
CCN1CCC2(CC1)C(C#N)=C(N)Oc1c2sc2nc(C)cc(C)c12,-1,.,-0.32,0.37,-3,-8,.,.
O=C(NCc1ccncc1)c1cccc(Cn2cc(Br)cn2)c1,7,29,-1.2,-10*,1,13,88*,205
Cc1cc(C(=O)NCCCn2ccnc2)sc1-c1ccccc1,6,.,-1.3,-3.3*,-1.6,14,616,211
CCOC(=O)c1cnc2c(Cl)c(Cl)ccc2c1N1CCN(C)CC1,0,-30,-0.52,-3.1*,-1.2,4,511,211
CC1(C)Cc2nc3sc4c(SCC(=O)NCc5ccccc5)ncnc4c3cc2CO1,.,-241,.,.,.,.,.,.
O=C(NCCCN1CCCC1)c1cccc(N2CCCC2=O)c1,.,8,-0.13,-0.39,.,5,.,.
CCOc1ccc(C2CC(c3cccc(OC)c3)Nc3ncnn32)cc1 (stereo unspecified),-1,.,-0.069,0.0072,-1.3,-5,.,.
O=C(Nc1ccccc1Cl)c1cc(S(=O)(=O)N2CCCC(C(=O)O)C2)ccc1F (stereo unspecified),.,.,-0.087,-3.5*,-0.0075,15,529*,248
CCCc1cc(=O)[nH]c(SCC(N)=O)n1,0,17,1,-0.51,-0.81,12,.,.
CCn1c(C)cc2c(c1=O)C(c1ccccc1Br)C(C#N)=C(N)O2 (stereo unspecified),1,.,.,.,-2.4,5,.,.
O=C(NC1CCCCCC1)C1CCN(c2nc3ccccc3o2)CC1,15,.,-0.21,-2.8,-1,21,.,.
SMILES,Jurkat tox 60K,Htt clearance,M1 agonist,M1 antag,D1 mod,HEK293 NFkB inh,M1 antag conf,mGluR4 antag
O=C(NCc1ccco1)c1ccc(CS(=O)(=O)Cc2ccc(Cl)cc2)o1,4,.,-0.47,-0.64,-0.44,12,.,.
COc1ccc(C(=O)Nc2cccc3c2C(=O)NC3=O)cc1S(=O)(=O)N1CCOCC1,-11,.,-1.9,-0.25,1.4,0,.,.
O=C(Cc1ccc(Cl)cc1)Nc1ccccc1CO,.,56,0,-2.5*,-0.87,19,613,236
Cc1onc(-c2ccccc2)c1C(=O)NCC1COc2ccccc2O1 (stereo unspecified),.,16,.,.,.,.,.,.
Cc1cc(NC(=O)Cn2nnc3sc4c(c3c2=O)CCCC4)no1,-2,10,-0.74,-5*,2.1,14,549,248
CCCNc1nc2c(c(=O)[nH]c(=O)n2C)n1Cc1cccc(Br)c1,.,.,0.086,1.2,0.96,19,.,.
C=CCOn1c(=O)c(=O)n(OCc2ccccc2)c2ccccc21,1,.,-0.28,-2.6*,-0.0079,12,632,256
COc1ccccc1NC(=O)CSc1nnc(-c2ccoc2C)n1CC1CCCO1 (stereo unspecified),.,-20,.,.,.,.,.,.
Cc1nc(NCc2ccco2)c2c3c(sc2n1)CCC3,36*,58,0.12,-1.9*,-4.7*,-16,621,268
COCCN(CCOC)S(=O)(=O)c1ccc(C(=O)Nc2nnc(C)o2)cc1,9,.,-0.025,1.7,-0.19,28,.,.
CCOC(=O)N1CCN(C(=O)CS(=O)(=O)c2cn(Cc3ccc(F)cc3)c3ccccc23)CC1,4,.,0.46,-1.5,-0.0052,5,.,.
Cc1ccc(NC(=O)Cn2cccc2)c(Br)c1,-11,32,0.37,-2.9*,-1.3,10,566,247
O=C(CSCc1cnn(-c2ccccc2)c1-n1cccc1)NCCN1CCOCC1,.,.,-0.079,-2.7*,.,20,520*,160
CCOc1ccc2nc(NC(=O)C3CCCN(S(=O)(=O)c4cccs4)C3)sc2c1 (stereo unspecified),5,-160,.,.,.,6,.,.
O=C(Cn1cnc2ccccc21)OCC(=O)N1CCc2ccccc2C1,8,.,-1.2,-1.7*,-0.093,24,598,221
CCOc1cc(-c2nnc(-c3ccco3)o2)cc(OCC)c1OCC,-5,.,3.3,-0.49,3,19,.,.
CCN1CCN(Cc2ccc(OCc3ccccc3)cc2)CC1,6,28,-0.62,-4.4*,-1.6,-3,345*,178
